# Bioassay records as filed in PubChem.
# A selection: hits, their analogues and other compounds. The true share with any hit is near 1.5%.
# Apaf-1 inh = inhibitors of human Apaf-1 apoptosome; O14727; reconstituted apoptosome caspase-3 activity, DEVD-Rh110 fluorescence; inhibition, % at 20 µM; 330,000 tested, 0.71% active; active = inhibition of at least 40% at 20 µM;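 also: plate controls were DMSO wells for no effect and DEVD-CHO caspase inhibitor wells for full effect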
#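 Medium: Hepes buffer, pH 7.5 / System: biochemical Apaf-1 apoptosome reconstitution / Measured by: Rh110 fluorescence, excitation 480 nm, emission 540 nm / Times: compound with Apaf-1, dATP, procaspase-3 30 min, then 50 min reaction, room temperature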
# PREPL inhibitor = human PREPL enzyme inhibition; recombinant PREPL, fluorescence polarization activity-based probe; inhibition, % at 5.96 µM; 320,000 tested, 0.68% active; AID 2751; in the data active = inhibition above about 43%;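 also: 0% = enzyme with DMSO and 100% = wells lacking enzyme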
# Target sequence (Q4J6C6 whole entry, looked up): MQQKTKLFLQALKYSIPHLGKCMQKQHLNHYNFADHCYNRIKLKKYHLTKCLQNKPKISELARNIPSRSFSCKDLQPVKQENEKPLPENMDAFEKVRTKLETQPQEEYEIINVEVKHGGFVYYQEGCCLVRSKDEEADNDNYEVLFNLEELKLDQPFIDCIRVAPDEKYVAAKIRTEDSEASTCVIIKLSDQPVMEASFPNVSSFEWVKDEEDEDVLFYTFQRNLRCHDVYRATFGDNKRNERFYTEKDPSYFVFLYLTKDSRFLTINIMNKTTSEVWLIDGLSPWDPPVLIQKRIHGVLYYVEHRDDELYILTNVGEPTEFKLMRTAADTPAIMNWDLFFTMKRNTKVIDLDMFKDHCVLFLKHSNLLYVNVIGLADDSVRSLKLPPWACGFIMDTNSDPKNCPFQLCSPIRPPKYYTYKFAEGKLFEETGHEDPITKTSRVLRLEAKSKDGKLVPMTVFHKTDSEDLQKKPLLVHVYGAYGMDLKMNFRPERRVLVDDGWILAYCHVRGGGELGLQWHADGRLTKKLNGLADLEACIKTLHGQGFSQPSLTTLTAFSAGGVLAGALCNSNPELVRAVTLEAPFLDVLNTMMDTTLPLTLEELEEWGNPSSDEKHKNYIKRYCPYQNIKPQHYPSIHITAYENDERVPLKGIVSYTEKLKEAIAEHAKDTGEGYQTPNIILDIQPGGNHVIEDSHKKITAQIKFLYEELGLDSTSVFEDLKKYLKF
# UBC13 inh = blocks human UBC13 polyubiquitin chain formation | P61088 | TR-FRET | inhibition, % at 20 µM | 330,000 tested, 0.47% active | AID 485273; in the data active = inhibition above about 45%, passing the limit was not always enough
# UCH37 inh = blocks the human deubiquitinase UCH37 | Q9Y5K5 | purified proteasome/UCH37, Ub-AMC cleavage fluorescence | inhibition, % (concentration not given with the values) | 330,000 tested, 0.33% active;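 active = mean inhibition over replicate wells above about 20%, limit read from the data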;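 also: 0% = compound-free wells with enzyme and 100% = wells lacking proteasome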
#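 System: Proteasome-associated human UCH37 deubiquitinase; Input: 0.15 nM proteasome in added enzyme buffer; Also added: Ub-AMC substrate from 1 µM stock; Incubation: 30 min compound-proteasome preincubation then 25 min substrate reaction, room temperature; Detection: fluorescence, ex 355 nm, em 460 nm; Read-out: % inhibition of Ub-AMC cleavage fluorescence; Benchmarks: no-proteasome and no-compound wells.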
# Numbers without * were called inactive; i = inactive; / = no result given.
SMILES,Apaf-1 inh,PREPL inhibitor,UBC13 inh,UCH37 inh
N=C1CCC(=N)c2c1c(O)c1ccccc1c2O,77*,41,-86,/
Cc1cccc(C)c1-n1c(C)cc(C=NNC(=O)CSc2ncccn2)c1C,/,/,/,2
CCOc1cc(N2CCOCC2)c(OCC)cc1NC(=O)COC(=O)CCOc1ccc(C(C)(C)C)cc1,29,6,-4,1
Cc1c(/C(O)=C2/C(=O)C(=O)N(CCN3CCOCC3)C2c2cccnc2)cnn1-c1ccccc1 (stereo not drawn),-8,3,2,22*
CC(=NNc1ccccc1C(=O)O)c1ccncc1,/,/,/,19
Nc1ccc(N2CCCCC2)c2nonc12,97*,12,-93,21*
COC(=O)c1cc[n+](CC(=O)c2ccccc2)cc1,6,3,-8,23*
S=c1[nH]nc(-c2cc(-c3ccccc3)n[nH]2)n1N=Cc1ccc(Cl)c(Cl)c1,/,/,/,3
Nc1scc2c(C(=O)N/N=C/c3ccc(Cl)cc3)nn(-c3ccccc3)c(=O)c12,42*,18,-20,/
COc1ccc(NC(=O)CCl)cn1,67*,3,-12,/
CCCOc1ccc(C=NNC(=O)CN2CCCCC2)cc1,/,/,/,0
O=C(NN=Cc1ccsc1)c1c[nH]c2ccccc12,/,/,/,5
CCN1/C(=C\c2ccc3cc(C)ccc3[n+]2CC)Sc2cc(C)c(C)cc21,/,/,/,12
COCCn1nnnc1C(c1cccs1)N1CCN(c2nc3ccccc3s2)CC1 (stereo not drawn),12,50*,5,1
COC(=O)NN=Cc1cn(Cc2ccccc2F)c2ccccc12,/,/,/,1
Nc1cccnc1Sc1cccc(Cl)c1,76*,-6,-25,-8
COc1cc(-c2c(C#N)c(N)nc3[nH]c(=S)[nH]c(=O)c23)ccc1O,1,3,5,23*
CC(C)(C)NC(=O)NC(=O)COC(=O)COc1ccc2c(c1)CCC2,13,-7,1,20*
CCCC(=O)NNc1c2ccccc2nc2ccccc12,4,2,-16,7
CCn1c(SCC(=O)NCCOc2ccccc2)nc2ccccc2c1=O,-7,-10,8,28*
Cc1ccc(NC(=O)c2nc[nH]c2C(=O)N[C@H](C)c2ccccc2)cc1,22,0,-6,0
c1coc(C2Nc3cccc4cccc(c34)N2)c1,31,43*,-27,/
COc1ccc(C2c3ccc4ccccc4c3Oc3ncn(CCN4CCOCC4)c(=N)c32)cc1 (stereo not drawn),24,44*,4,8
CC(C)NC(=O)c1sc2nc3c(c(-c4cccs4)c2c1N)CN(C)CC3,39,24,-70,-2
COc1cc2nc(N(CCN(C)C)C(=O)c3ccc4ccccc4c3)sc2cc1OC,15,18,11,7
SMILES,Apaf-1 inh,PREPL inhibitor,UBC13 inh,UCH37 inh
CCOc1ccc(N(C(=O)c2snc(C(N)=O)c2N)C(C(=O)NCC2CCCO2)c2ccco2)cc1 (stereo not drawn),7,5,79*,-5
COc1ccc(CN2C(=O)Cc3c2nc(N)c2c(N)nc(N4CCCCC4)c(C#N)c32)cc1,51*,16,-44,-22
Cc1cc(C)n2nc(SCC(=O)NN=Cc3cccc(Br)c3)nc2n1,/,/,/,5
COC(=O)c1c(NC(=O)COc2ccc(Cl)cc2)sc2c1CC(C)(C)NC2(C)C,61*,15,43,-30
Cc1cccc(C)c1NC(=O)CN(C)CC(=O)Nc1ccccc1Oc1ccccc1,11,4,10,28*
CC1CCCC(C)N1CCCNC(=O)c1ccc2c(c1)NC(=O)c1ccccc1S2 (stereo not drawn),13,9,41,-1
O=C(O)c1ccccc1C(=O)N1CCN(Cc2ccc3c(c2)OCO3)CC1,7,/,4,0
Cc1ccc(C)c(S(=O)(=O)Nc2cc(SCC(=O)O)c(O)c3ccccc23)c1,/,23,/,23*
COc1ccc(C=NNC(=O)Cn2nc(C)c([N+](=O)[O-])c2C)cc1,/,/,/,1
CC(=NNc1ccc(C(F)(F)F)cc1[N+](=O)[O-])C(C)C,/,/,/,5
COc1cccc(C(=O)NCC(=O)NN=Cc2cccc(OC(=O)c3ccc([N+](=O)[O-])cc3)c2)c1,/,/,/,2
COc1ccc(O[C@H]2C=C[C@@H](c3ccccc3)O[C@@H]2CO/N=C(\C)CCN2CCc3nc(-c4ccccc4)c(-c4ccccc4)cc3C2)cc1,48*,16,-11,/
Cc1c(N=Cc2cc3c(cc2[N+](=O)[O-])OCO3)cccc1[N+](=O)[O-],44*,18,-28,2
O=C(O)CN1C(=O)/C(=C\c2cn(CC(=O)N3CCOCC3)c3ccccc23)SC1=S,11,-8,-189,24*
O=C1NC2(CCCC2)N=C1c1ccc(F)cc1,-2,2,-18,-1
Cc1ccc(C=Nn2c(COc3ccccc3)n[nH]c2=S)cc1,/,/,/,4
Cc1ccc(S(=O)(=O)NN=Cc2cccc3c2OCCO3)cc1,/,/,/,0
[O-][N+]1=C2CCCC(=NO)C2=NC12CCCCC2,/,/,/,1
O=C1CCCC(O)=C1N=Nc1ccc2c(c1)OCO2,3,3,-181,20*
COc1ccc(C(=O)Nn2c(SCC(=O)NC3CCCCC3)nc3ccccc3c2=O)cc1,21,13,31,-1
COc1ccccc1NC1=C(NC(C)=O)C(=O)c2ccccc2C1=O,/,/,/,13
Cc1nnc(NN=Cc2c[nH]c3ccccc23)[nH]c1=O,/,/,/,4
CCN1CCN(CCCNC(=O)C2CCCN(c3nnc(-n4cccc4)s3)C2)CC1 (stereo not drawn),14,-32,10,23*
CCC(=NO)c1ccc(OC)c(OC)c1,/,/,/,5
Clc1ccc2nc(CN3CCCc4ccccc43)cn2c1,12,67*,4,2
SMILES,Apaf-1 inh,PREPL inhibitor,UBC13 inh,UCH37 inh
Cc1nc2nc(SCC(=O)NCCCN3CCCCC3)nn2c(C)c1Cc1ccccc1,12,15,4,2
COc1ccc(NC(=O)c2cc3cccc(OC)c3oc2=Nc2ccc(C(=O)O)cc2)cc1OC,/,/,/,24*
CC(C)CNC(=O)C(=O)NN=Cc1cccs1,/,/,/,9
COc1ccc(OC)c2sc(N(CCN(C)C)C(=O)c3ccc4ccccc4c3)nc12,22,18,29,/
CCc1cc(Cn2nc(C(=O)O)cc2-c2ccccc2)on1,0,3,1,22*
O=C1NNC(c2ccccc2)=N/C1=C\c1ccccc1,19,1,-5,23*
CCOC(=O)C1CCN(C(=O)c2cccc(NS(=O)(=O)c3ccc(Br)cc3)c2)CC1,6,12,3,0
O=C1NC(=O)[C@@H]2C3c4ccccc4C=CN3[C@H](C(=O)c3cccs3)[C@H]12 (stereo partly drawn),47*,14,-8,/
